Activity, Change in amplitude response and IC50 data for two molecules are collected here from ChEMBL document CHEMBL1123302, “Antagonists of substance P. Further modifications of substance P antagonists obtained by replacing either positions 7, 9 or 7, 8 and 11 of SP with D-amino acid residues” (J Med Chem, 1986).

The term IC50 denotes the concentration that inhibits the measured activity by half.

In experiment [1] the target is Substance-P receptor (Cavia porcellus) (UniProt P30547). Kind of experiment: In vitro inhibition of substance P (6-11) hexapeptide induced contractions of the guinea pig ileum at 10 uM. Format: tissue-based. Summed up: (§1)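 Agonist (SP or SP(6-11)-hexapeptide) dose-response curves on a 3-min cycle with 1-min contact, then washout. Dose ratio = agonist EC50 with antagonist / EC50 alone. At least two preparations per compound; ratios below 2 taken as insignificant.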
Substance-P receptor (Cavia porcellus), sequence (P30547 whole entry): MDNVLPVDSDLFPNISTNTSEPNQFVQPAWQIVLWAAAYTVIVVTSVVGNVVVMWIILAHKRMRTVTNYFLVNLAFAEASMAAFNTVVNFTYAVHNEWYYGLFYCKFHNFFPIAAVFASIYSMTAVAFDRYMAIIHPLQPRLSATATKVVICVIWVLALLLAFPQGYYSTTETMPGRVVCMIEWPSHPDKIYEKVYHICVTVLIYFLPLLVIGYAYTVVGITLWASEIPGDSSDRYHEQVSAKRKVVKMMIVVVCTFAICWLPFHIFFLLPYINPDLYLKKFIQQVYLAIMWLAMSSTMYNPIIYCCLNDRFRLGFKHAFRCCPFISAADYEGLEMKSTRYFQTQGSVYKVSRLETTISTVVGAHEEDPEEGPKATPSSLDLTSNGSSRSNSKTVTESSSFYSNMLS

For experiment [2], the target named is Metabotropic glutamate receptor 3 (Rattus norvegicus) (UniProt P31422). The experiment can be described thus: Antagonistic activity against Glutamate receptor in rat spinal cord at concentration of 10 uM. In kind it is functional, tissue-based. An outline of the steps: (§2)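 Neonatal rat spinal cord, hemisected sagittally, superfused at 1 mL/min with oxygenated Krebs-Henseleit medium containing 0.5% urethane at room temperature. Agonists were given in 2-mL doses in the superfusate. Antagonist was superfused continuously for at least 15 min before agonist retesting. Read-out was ventral root depolarization (DC potential, ventral root vs cord body), measured as amplitude and area of response.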
Metabotropic glutamate receptor 3 (Rattus norvegicus), sequence (P31422 23-879 limits assumed): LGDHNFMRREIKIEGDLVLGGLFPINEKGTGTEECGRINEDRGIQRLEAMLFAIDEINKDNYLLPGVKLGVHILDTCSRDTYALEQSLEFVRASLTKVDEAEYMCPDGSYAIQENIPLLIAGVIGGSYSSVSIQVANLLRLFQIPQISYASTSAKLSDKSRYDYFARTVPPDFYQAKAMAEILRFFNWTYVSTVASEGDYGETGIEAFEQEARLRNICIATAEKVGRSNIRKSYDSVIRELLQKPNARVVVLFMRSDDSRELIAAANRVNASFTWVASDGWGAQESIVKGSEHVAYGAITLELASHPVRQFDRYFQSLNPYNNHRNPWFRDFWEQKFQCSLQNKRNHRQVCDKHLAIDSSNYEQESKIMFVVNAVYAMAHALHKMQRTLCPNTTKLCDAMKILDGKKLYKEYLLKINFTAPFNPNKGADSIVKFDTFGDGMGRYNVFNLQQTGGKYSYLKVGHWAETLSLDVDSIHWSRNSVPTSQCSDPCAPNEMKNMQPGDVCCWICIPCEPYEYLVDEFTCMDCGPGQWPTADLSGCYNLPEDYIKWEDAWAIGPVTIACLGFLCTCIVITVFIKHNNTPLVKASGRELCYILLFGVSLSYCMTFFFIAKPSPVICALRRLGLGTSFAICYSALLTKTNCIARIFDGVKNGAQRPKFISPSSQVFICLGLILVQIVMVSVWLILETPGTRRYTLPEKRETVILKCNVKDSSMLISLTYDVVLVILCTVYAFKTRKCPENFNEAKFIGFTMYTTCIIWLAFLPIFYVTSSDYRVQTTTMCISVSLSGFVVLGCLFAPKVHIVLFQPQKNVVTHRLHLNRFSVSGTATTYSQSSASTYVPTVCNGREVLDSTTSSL

For experiment [3], the target named is Substance-P receptor (Rattus norvegicus) (UniProt P14600). The experiment can be described thus: Antagonistic activity against Substance P(6-11) receptor in rat spinal cord at concentration of 50 uM.
Substance-P receptor (Rattus norvegicus), sequence (P14600 whole entry, looked up): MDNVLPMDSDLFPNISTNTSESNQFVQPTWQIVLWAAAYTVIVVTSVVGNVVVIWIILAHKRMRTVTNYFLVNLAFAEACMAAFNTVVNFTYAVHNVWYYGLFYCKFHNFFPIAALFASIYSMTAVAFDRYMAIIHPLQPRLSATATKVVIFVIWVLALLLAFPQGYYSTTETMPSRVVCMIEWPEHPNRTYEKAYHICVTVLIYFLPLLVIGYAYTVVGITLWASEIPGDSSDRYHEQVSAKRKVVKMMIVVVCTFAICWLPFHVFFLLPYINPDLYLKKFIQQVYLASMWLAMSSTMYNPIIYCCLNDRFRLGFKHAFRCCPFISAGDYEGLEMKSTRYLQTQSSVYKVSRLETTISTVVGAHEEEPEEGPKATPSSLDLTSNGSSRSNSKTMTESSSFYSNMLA
Experiment [4] has the same target. Kind of experiment: Antagonistic activity against Substance P receptor in rat spinal cord at concentration of 5 uM.
For experiment [5] the target is unchanged. Kind of experiment: Antagonistic activity against Substance P(6-11) receptor in rat spinal cord at concentration of 10 uM.
The subject of experiment [6] is muscarinic acetylcholine receptor (Rattus norvegicus). The experiment can be described thus: Antagonistic activity against Carbachol receptor in rat spinal cord at concentration of 5 uM.
Experiment [7] is described as follows: Antagonistic activity against Glutamate receptor in rat spinal cord at concentration of 50 uM.
For experiment [8], the target named is Substance-P receptor (Rattus norvegicus) (UniProt P14600). Kind of experiment: Antagonistic activity against Substance P receptor in rat spinal cord at concentration of 50 uM.
In experiment [9] the target is Substance-P receptor (Cavia porcellus) (UniProt P30547). Kind of experiment: In vitro inhibition of substance P induced contractions of the guinea pig ileum at 10 uM. Format: tissue-based. Summed up: as §1
Experiment [10] concerns the target Metabotropic glutamate receptor 3 (Rattus norvegicus) (UniProt P31422). The experiment can be described thus: Antagonistic activity against Glutamate receptor in rat spinal cord at concentration of 5 uM. Format: functional, tissue-based. Summed up: as §2
Experiment [11] has as its target Substance-P receptor (Cavia porcellus) (UniProt P30547). Kind of experiment: In vitro inhibition of substance P induced contractions of the guinea pig ileum at 5 uM. In kind it is tissue-based. Summed up:
as §1

The target is the same in experiment [12]. Kind of experiment: In vitro inhibition of substance P (6-11) hexapeptide induced contractions of the guinea pig ileum at 5 uM. In kind it is tissue-based. Summed up: as §1
The target of experiment [13] is Substance-P receptor (Rattus norvegicus) (UniProt P14600). The experiment can be described thus: Antagonistic activity against Substance P(6-11) receptor in rat spinal cord at concentration of 5 uM.
Experiment [14] deals with T1, Substance-P receptor (Rattus norvegicus, UniProt P14600). The experiment can be described thus: Histamine releasing activity of Substance P from isolated rat peritoneal mast cells. Format: functional. An outline of the steps: (§3)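 Histamine release from isolated rat peritoneal mast cells, method of Fretwell et al. Dose-response curves were built over a range of concentrations, and EC50 values were calculated from the curves.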
T1 sequence (P14600 whole entry): as the sequence (P14600 whole entry, looked up) above

Experiment [15] deals with Substance-P receptor (Rattus norvegicus) (UniProt P14600). Kind of experiment: Antagonistic activity against Substance P receptor in rat spinal cord at concentration of 10 uM.
For experiment [16], the system named is muscarinic acetylcholine receptor (Rattus norvegicus). The experiment can be described thus: Antagonistic activity against Carbachol receptor in rat spinal cord at concentration of 10 uM.
The target in experiment [17] is Substance-P receptor (Cavia porcellus) (UniProt P30547). Kind of experiment: Antagonistic activity against Substance P receptor in guinea pig ileum at concentration of 4.5 uM. Format: functional, tissue-based. Summed up:
(§4)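 Distal ileum from Dunkin-Hartley guinea pigs (300-350 g, both sexes), held in a 5-mL bath of Krebs solution at 37 °C gassed with 95% O2/5% CO2. Agonist dose-response curves ran on a 3-min cycle with 1-min contact, then washout. Dose ratio = agonist EC50 with antagonist / EC50 alone. At least two preparations per compound; ratios below two were taken as insignificant.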

The target is the same in experiment [18]. The experiment can be described thus: Antagonistic activity against Substance P(6-11) receptor in guinea pig ileum at concentration of 1 uM. Format: functional, tissue-based. Summed up:
as §4

Experiment [19] has as its target Substance-P receptor (Rattus norvegicus) (UniProt P14600). Kind of experiment: Antagonistic activity against Substance P receptor in rat spinal cord at concentration of 43 uM.
For experiment [20], the target named is Substance-P receptor (Cavia porcellus) (UniProt P30547). The experiment can be described thus: Antagonistic activity against Substance P(6-11) receptor in guinea pig ileum at concentration of 4.5 uM. Format: functional, tissue-based. Summed up: as §4
The target in experiment [21] is Substance-P receptor (Rattus norvegicus) (UniProt P14600). The experiment can be described thus: Antagonistic activity against Substance P receptor in rat spinal cord at concentration of 21 uM.
Experiment [22] addresses T1, Substance-P receptor. The experiment can be described thus: Compound was evaluated for the histamine releasing activity of the Substance P from isolated rat peritoneal mast cells using the procedure of Fretwell et al. Format: functional, cell-based. An outline of the steps:
as §3

The target in experiment [23] is Substance-P receptor (Rattus norvegicus) (UniProt P14600). The experiment can be described thus: Antagonistic activity against Substance P(6-11) receptor in rat spinal cord at concentration of 43 uM.
Experiment [24] has as its target Metabotropic glutamate receptor 3 (Rattus norvegicus) (UniProt P31422). Kind of experiment: Antagonistic activity against Glutamate receptor in rat spinal cord at concentration of 21 uM. Format: functional, tissue-based. Summed up: as §2
The target of experiment [25] is Substance-P receptor (Rattus norvegicus) (UniProt P14600). The experiment can be described thus: Antagonistic activity against Substance P(6-11) receptor in rat spinal cord at concentration of 21 uM.
Experiment [26] deals with Substance-P receptor (Cavia porcellus) (UniProt P30547). Kind of experiment: Antagonistic activity against Substance P receptor in guinea pig ileum at concentration of 1 uM. In kind it is functional, tissue-based. An outline of the steps:
as §4

With `COC(=O)[C@H](CCSC)NC(=O)[C@H](CC(C)C)NC(=O)[C@@H](Cc1c[nH]c2ccccc12)NC(=O)[C@H](Cc1ccccc1)NC(=O)[C@@H](Cc1ccccc1)NC(=O)[C@H](CCCN=C(N)N)NC(=O)[C@H](CC(N)=O)NC(=O)C1CCCN1C(=O)[C@H](CCCCNC(=O)OCc1ccccc1)NC(=O)C1CCCN1C(=O)[C@H](CCCN=C(N)N)NC(=O)OCc1ccccc1` (stereo in doubt), the Activity is 11.1 dose ratio in experiment [1], 31.1 dose ratio in [9], 14 dose ratio in experiment [11] and 3.2 dose ratio in experiment [12]. The Change in amplitude response is -1% in experiment [2]; -85% in experiment [3]; -29% in [4]; -75% in [5]; -52% in [6]; 20% in experiment [7]. Besides, the Change in amplitude response in [8] was -37%; in experiment [10], -3%; in experiment [13] it was -73%; in [15] it was 3%; in experiment [16], -51%. Also, the IC50 at Substance-P receptor [14] is 600 nM.

`COC(=O)[C@H](CCSC)NC(=O)[C@H](CC(C)C)NC(=O)[C@@H](Cc1c[nH]c2ccccc12)NC(=O)[C@H](Cc1ccccc1)NC(=O)[C@@H](Cc1ccccc1)NC(=O)[C@H](CCCCNC(=O)OCc1ccccc1)NC(=O)[C@H](CC(N)=O)NC(=O)[C@@H]1CCCN1C(=O)[C@H](CCCCNC(=O)OCc1ccccc1)NC(=O)[C@@H]1CCCN1C(=O)[C@H](CCCN=C(N)N)NC(=O)OCc1ccccc1`: the Activity in [17] amounted to 11.4 dose ratio; in experiment [18] it was 9.3 dose ratio; in experiment [20], 10.8 dose ratio; in [26], 5 dose ratio. Also, the Change in amplitude response in experiment [19] was 0%; in [21] it was 17%; in experiment [23] it was -54%; in [24] it was -15%; in experiment [25], -44%. This molecule came in with an IC50 at Substance-P receptor [22] greater than 500000 nM.
